Measurements pooled from the literature.
Each line is one published result; the experiments were not run side by side.
Effect on: metabolic stability

SMILES | species | medium | tested at | time | pH | setting | scaled CLint
COc1cc(C2Oc3cc([C@H]4Oc5cc(O)cc(O)c5C(=O)[C@@H]4O)ccc3OC2CO)ccc1O (stereo partly drawn) | mouse | liver microsomes | 1 µM | – | – | – | 66.5 mL/min/kg
O=C(c1ccc(F)cc1)C1CCN(CCn2c(=O)[nH]c3ccccc3c2=O)CC1 | mouse | liver microsomes | – | – | – | – | 376 mL/min/kg
Cc1ccc(-c2nc3ccccc3s2)cc1NC(=O)c1cc([N+](=O)[O-])c(N2CCN(C)CC2)cc1Cl | CD-1 mouse | liver microsomes | 1 µM | 1 h | pH 7.4 | – | 105 mL/min/kg
Cc1ccc(F)c2cc(C(=O)N[C@@H]3CCC[C@H](c4ccncc4)C3)[nH]c12 | mouse | hepatocytes | 0.5 µM | 1 h | – | – | 399 mL/min/kg
O=c1ccc2ccc(O)cc2o1 | mouse | liver S9 | 2 µM | – | pH 7.4 | – | 2120 mL/min/kg
CN[C@@H]1CCN(c2ccc(Nc3cc(NC4CC4)n4ncc(C#N)c4n3)cc2NC(C)=O)C1 | male CD-1 mouse | hepatocytes | 1 µM | – | – | serum-free | 126 mL/min/kg
Cc1cc(NC(=O)Cc2ccc(F)c(C#N)c2)n(CC2CCCCC2)n1 | mouse | liver microsomes | – | – | – | – | 2970 mL/min/kg
Cc1cc(Cl)c(Cl)cc1NC(=O)c1ccc(N2CCNCC2)c([N+](=O)[O-])c1 | CD-1 mouse | liver microsomes | 1 µM | 1 h | pH 7.4 | – | 21 mL/min/kg
CCCN(C)Cc1cc(-c2[nH]c3cccc(F)c3c(=O)c2C)ccc1Cc1ccc(OC(F)(F)F)cc1 | mouse | liver microsomes | – | – | – | – | 1570 mL/min/kg
O=C(Nc1cncc(-c2nc3ccccc3o2)c1)c1ccc(N2CCNCC2)c([N+](=O)[O-])c1 | CD-1 mouse | liver microsomes | 1 µM | 1 h | pH 7.4 | – | 10 mL/min/kg
CC(=O)Nc1cc(Nc2cc(NC3CC3)n3ncc(C#N)c3n2)ccc1N(C)C[C@@H]1CCCN1 | male CD-1 mouse | hepatocytes | 1 µM | – | – | serum-free | 171 mL/min/kg
Cc1ccc(F)c2cc(C(=O)N[C@@H]3CCC[C@H](N4CCN(S(C)(=O)=O)CC4)C3)[nH]c12 | mouse | hepatocytes | 0.5 µM | 1 h | – | – | 328 mL/min/kg
Cc1ccc(-c2nc3ccccc3s2)cc1NC(=O)c1cc([N+](=O)[O-])c(F)cc1F | CD-1 mouse | liver microsomes | 1 µM | 1 h | pH 7.4 | – | 52 mL/min/kg
Cc1ccc(F)c2cc(C(=O)N[C@@H]3CCC[C@H](N4CCN(C)C(=O)C4)C3)[nH]c12 | mouse | hepatocytes | 0.5 µM | 1 h | – | – | 164 mL/min/kg
CCOc1c(O)cc(Br)c2c1CN1CCc3cc(OCC(F)F)c(O)cc3[C@@H]1C2 | mouse | liver S9 | 2 µM | – | pH 7.4 | – | 1040 mL/min/kg
